Measurements: ChEMBL document CHEMBL1123007, “New antiarrhythmic agents. N-aryl-8-pyrrolizidinealkanamides” (J Med Chem, 1985)
Active and inactive are the calls of the source. The calls are words filed in the database; no cut-off is given here.

Key:
[1] = Acute toxicity was determined in mice; type: organism-based; conditions: mouse, in vivo
Mus musculus [2] = assay: Antiarrhythmic activity evaluated in mouse after subcutaneous administration; type: functional; conditions: Heart, sc
Procedure, shortened: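 Male DDY mice (18-22 g), groups of 10, dosed s.c. at 0.1 mL/10 g body weight, three to four doses per compound. ED50 (dose protecting 50% from fibrillation) by Litchfield-Wilcoxon, with 95% confidence limits.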

[3] = Potency of the drug was evaluated by comparison with Lidocain; potency = ED50 of Lidocaine /ED50 of compound.; type: functional
[4] = Ratio of LD50 to ED50 evaluated for its antiarrhythmic potency; type: functional, Heart
Mus musculus [5] = assay: Antiarrhythmic activity evaluated in mouse after subcutaneous administration; No effect; type: functional, organism-based; conditions: Heart
[6] = Potency of the drug was evaluated by comparison with Lidocain; potency = ED50 of Lidocaine /ED50 of compound; type: functional

Row | SMILES | Potency [3] | Ratio [4] | other results
1 | Nc1ccc(NC(=O)CC23CCCN2CCC3)cc1 |  |  | LD50 [1]: 12 mg/kg
2 | COc1cccc(NC(=O)CC23CCCN2CCC3)c1 |  |  | ED40 (Mus musculus [2]): 100 mg/kg
3 | CCN(CC)CC(=O)Nc1c(C)cccc1C [LIDOCAINE] | 1 |  | ED50 (Mus musculus [2]): 29 mg/kg
4 | Cc1cc(C)cc(NC(=O)CC23CCCN2CCC3)c1 | 0.69 | 6.83 | 
5 | CCc1cccc(CC)c1NC(=O)CC12CCCN1CCC2 | 1.41 | 9.93 | 
6 | O=C(CC12CCCN1CCC2)Nc1ccccc1Br | 0.76 | 7.54 | 
7 | Cc1cccc(NC(=O)CC23CCCN2CCC3)c1C | 0.56 | 7.33 | 
8 | Cc1ccc(C)c(NC(=O)CC23CCCN2CCC3)c1 | 0.5 | 5.56 | 
9 | COc1ccccc1NC(=O)CC12CCCN1CCC2 |  |  | ED40 (Mus musculus [2]): 100 mg/kg
10 | Cc1ccccc1NC(=O)CC12CCCN1CCC2 |  |  | ED40 (Mus musculus [2]): 100 mg/kg
11 | Cc1ccc(NC(=O)CC23CCCN2CCC3)cc1 |  |  | ED20 (Mus musculus [2]): 100 mg/kg
12 | Cc1ccc(NC(=O)CC23CCCN2CCC3)cc1C | 0.47 | 7.36 | 
13 | Cc1cc(C)c(NC(=O)CC23CCCN2CCC3)c(C)c1 | 1.22 | 9.09 | 
14 | O=C(CC12CCCN1CCC2)Nc1ccccc1 |  |  | ED50 (Mus musculus [5]): inactive
15 | COc1ccc(NC(=O)CC23CCCN2CCC3)cc1 | 0.6 | 4.8 | 
16 | Cc1cccc(C)c1NC(=O)CC12CCCN1CCC2 | 1.51 |  | 
17 | Nc1ccccc1NC(=O)CC12CCCN1CCC2 |  | 6.33 | Potency [6]: 0.9; ED50 (Mus musculus [2]): 100 mg/kg
18 | Cc1cccc(C)c1NC(=O)C12CCCN1CCC2 |  |  | ED20 (Mus musculus [2]): 100 mg/kg; LD50 [1]: 603 mg/kg
19 | O=C(CC12CCCN1CCC2)Nc1ccccc1Cl |  |  | ED20 (Mus musculus [2]): 100 mg/kg
20 | O=C(CC12CCCN1CCC2)Nc1c(Cl)cccc1Cl |  |  | ED20 (Mus musculus [2]): 100 mg/kg
21 | COc1ccc(OC)c(NC(=O)CC23CCCN2CCC3)c1 | 0.44 | 2.26 | 
